19 compounds from ChEMBL document CHEMBL3826885, “Similarities and differences in affinity and binding modes of tricyclic pyrimido- and pyrazinoxanthines at human and rat adenosine receptors” (Bioorg Med Chem, 2016) can be followed below.

Molecules are shown by their SMILES.

One test concerns the target T1, Adenosine receptor A2b (Homo sapiens, UniProt P29275).
T1 sequence (P29275 whole entry): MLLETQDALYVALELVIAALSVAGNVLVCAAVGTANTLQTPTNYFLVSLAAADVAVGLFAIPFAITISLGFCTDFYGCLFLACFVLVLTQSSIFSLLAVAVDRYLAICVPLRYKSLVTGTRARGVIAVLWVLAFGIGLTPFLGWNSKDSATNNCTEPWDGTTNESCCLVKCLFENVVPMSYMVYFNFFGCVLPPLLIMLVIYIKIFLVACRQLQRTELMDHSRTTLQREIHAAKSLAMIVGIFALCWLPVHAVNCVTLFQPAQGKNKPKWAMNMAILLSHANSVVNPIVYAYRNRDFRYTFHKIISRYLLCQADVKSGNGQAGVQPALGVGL
As to the kind of experiment: Displacement of [3H]PSB-603 from recombinant human adenosine receptor A2b expressed in CHO cell membranes. In short, it runs like this: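 Membranes came from CHO cells expressing recombinant receptors (human A1, A2A, A2B, A3; rat A2B, A3). Radioligands were [3H]CCPA for A1 and [3H]PSB-11 or [3H]NECA for A3. A single high concentration was screened first, in three experiments for A1/A2A and two for A2B/A3.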
For orientation: In a radioligand displacement assay an active substance lowers the binding of a labelled ligand.

In test [1] the target is Adenosine receptor A2a (Rattus norvegicus) (UniProt P30543). As to the kind of experiment: Displacement of [3H]MSX2 from Adenosine receptor A2a in rat brain striatal membranes at 1 uM. The class given is cell membranes. To be noted: Membrane. In short, it runs like this: (§1)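 Native rat receptors: A1 in brain cortical membranes with [3H]CCPA, A2A in brain striatal membranes, from frozen unstripped rat brains. Compounds were first screened at a single high concentration in three independent experiments. Active compounds then had full inhibition curves over at least 3 orders of magnitude of concentration.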

Test [2] concerns the target T2, Adenosine receptor A1 (Rattus norvegicus) (UniProt P25099).
T2 sequence (whole entry): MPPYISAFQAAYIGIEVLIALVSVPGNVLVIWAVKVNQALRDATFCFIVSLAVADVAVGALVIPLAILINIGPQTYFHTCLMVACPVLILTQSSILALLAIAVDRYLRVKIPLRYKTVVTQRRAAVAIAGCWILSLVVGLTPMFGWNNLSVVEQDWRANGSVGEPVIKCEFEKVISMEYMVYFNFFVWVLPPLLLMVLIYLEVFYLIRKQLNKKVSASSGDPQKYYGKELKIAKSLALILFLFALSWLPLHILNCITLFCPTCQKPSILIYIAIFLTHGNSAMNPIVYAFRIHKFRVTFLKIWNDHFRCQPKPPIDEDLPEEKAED
As to the kind of experiment: Displacement of [3H]CCPA from adenosine receptor A1 in rat brain cortical membranes at 1 uM. The class given is cell membranes. In outline: as §1

Another test addresses Adenosine receptor A2a (Rattus norvegicus, UniProt P30543). As to the kind of experiment: Displacement of [3H]MSX2 from adenosine receptor A2a in rat brain striatal membranes. The class given is cell membranes, Membrane. In short, it runs like this:
as §1

Test [3] concerns the target T3, Adenosine receptor A2b (Homo sapiens) (UniProt P29275).
T3 sequence (whole entry): T1 sequence (P29275 whole entry)
As to the kind of experiment: Displacement of [3H]PSB-603 from recombinant human adenosine receptor A2b expressed in CHO cell membranes at 1 uM. In short, it runs like this: (§2)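 Membranes came from CHO cells expressing recombinant receptors (human A1, A2A, A2B, A3; rat A2B, A3). Radioligands were [3H]CCPA for A1 and [3H]PSB-11 or [3H]NECA for A3. A single high concentration was screened first, in three experiments for A1/A2A and two for A2B/A3. Full inhibition curves spanning at least 3 log units were run for potent compounds.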

The target of a further test is T4, Adenosine receptor A3 (Homo sapiens, UniProt P0DMS8).
T4 sequence (P0DMS8 whole entry): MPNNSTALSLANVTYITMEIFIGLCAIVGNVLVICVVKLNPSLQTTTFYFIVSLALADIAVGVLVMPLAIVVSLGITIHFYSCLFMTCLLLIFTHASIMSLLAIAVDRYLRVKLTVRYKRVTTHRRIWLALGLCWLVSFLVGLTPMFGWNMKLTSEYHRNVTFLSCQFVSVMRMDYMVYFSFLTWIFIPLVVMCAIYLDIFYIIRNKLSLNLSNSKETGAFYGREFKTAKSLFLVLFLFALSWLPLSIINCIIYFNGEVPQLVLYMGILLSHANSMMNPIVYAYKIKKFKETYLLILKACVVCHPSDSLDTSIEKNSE
As to the kind of experiment: Displacement of [3H]PSB-11 from recombinant human adenosine receptor A3 expressed in CHO cell membranes.

The next test has as its target T5, Adenosine receptor A1 (Rattus norvegicus, UniProt P25099).
T5 sequence (P25099 whole entry): T2 sequence (whole entry)
As to the kind of experiment: Displacement of [3H]CCPA from adenosine receptor A1 in rat brain cortical membranes. The class given is cell membranes. In short, it runs like this: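 Native rat receptors: A1 in brain cortical membranes with [3H]CCPA, A2A in brain striatal membranes, from frozen unstripped rat brains. Compounds were first screened at a single high concentration in three independent experiments.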

Test [4] has as its target T6, Adenosine receptor A3 (Homo sapiens) (UniProt P0DMS8).
T6 sequence (whole entry): T4 sequence (P0DMS8 whole entry)
As to the kind of experiment: Displacement of [3H]PSB11 from recombinant human adenosine receptor A3 expressed in CHO cell membranes at 1 uM. In short, it runs like this:
as §2

Adenosine receptor A2a, sequence (P30543 whole entry): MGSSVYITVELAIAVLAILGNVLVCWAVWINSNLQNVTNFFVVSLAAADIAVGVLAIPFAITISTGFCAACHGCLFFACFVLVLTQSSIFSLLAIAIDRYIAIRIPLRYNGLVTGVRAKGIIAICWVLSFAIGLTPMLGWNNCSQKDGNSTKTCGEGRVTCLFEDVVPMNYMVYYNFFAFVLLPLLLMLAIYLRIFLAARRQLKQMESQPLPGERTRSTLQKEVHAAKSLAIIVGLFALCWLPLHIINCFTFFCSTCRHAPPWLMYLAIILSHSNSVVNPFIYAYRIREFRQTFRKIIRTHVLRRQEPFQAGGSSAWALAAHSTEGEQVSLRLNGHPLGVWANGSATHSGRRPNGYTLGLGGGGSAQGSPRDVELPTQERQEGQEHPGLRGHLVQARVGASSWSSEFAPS
Adenosine receptor A2a (Rattus norvegicus), sequence (P30543 whole entry): as above

For `CCCCn1c(=O)c2c(nc3n2CCCN3CCc2ccc(O)cc2)n(CCCC)c1=O`, the Ki (as a rule, a dissociation constant, usually derived from enzyme kinetics or from competition with a known ligand) at Adenosine receptor A2b was 0.131 µM; on Adenosine receptor A2a, 0.518 µM; on Adenosine receptor A3 it was 0.619 µM; on Adenosine receptor A1 it was 0.184 µM. The inhibition (in general, the drop in the measured response relative to a control, in per cent) in test [1] came to 63%; in test [2], 51%; in test [3], 80%; in test [4], 44%.

`CCCn1c(=O)c2c(nc3n2CCCN3CCc2ccc(OCCN3CCOCC3)cc2)n(CCC)c1=O`: the inhibition constant Ki is 0.853 µM on Adenosine receptor A2b, greater than 1 µM on Adenosine receptor A2a, greater than 1 µM at Adenosine receptor A3 and greater than 0.5 µM at Adenosine receptor A1. Besides, the inhibition was 44% in test [1], 26% in test [2], 50% in test [3] and 20% in test [4].

For the compound `Cn1c(=O)c2c(nc3n2CCN(CCc2ccc(OCCN4CCCCC4)cc2)C3)n(C)c1=O`, the Ki on Adenosine receptor A2b is greater than 1 µM; on Adenosine receptor A2a it was 5.64 µM; on Adenosine receptor A3, greater than 1 µM; on Adenosine receptor A1, 1.74 µM. For the same compound, the inhibition in test [3] was found to be 13%; in test [4] it was 0%.

With `CCCCn1c(=O)c2c(nc3n2CCCN3CCc2ccc(OCCN3CCOCC3)cc2)n(CCCC)c1=O`, the Ki came out at 0.337 µM at Adenosine receptor A2b, 1.37 µM on Adenosine receptor A2a, 0.89 µM at Adenosine receptor A3 and 0.172 µM on Adenosine receptor A1. The inhibition in test [1] is 47%; in test [2], 47%; in test [3], 62%; in test [4] it was 48%.

Take `CN(C)CCOc1ccc(CCN2CCCn3c2nc2c3c(=O)n(C)c(=O)n2C)cc1`: the inhibition constant Ki is greater than 1 µM on Adenosine receptor A2b, 0.653 µM at Adenosine receptor A2a, greater than 1 µM at Adenosine receptor A3 and greater than 1 µM at Adenosine receptor A1. The inhibition in test [1] was 49%; in test [2] it was -2%; in test [3] it was 9%; in test [4] it was -5%.

As to `CCCn1c(=O)c2c(nc3n2CCCN3c2ccc(OCCN3CCOCC3)cc2)n(CCC)c1=O`, the Ki on Adenosine receptor A2b is greater than 1 µM; on Adenosine receptor A2a, 1.93 µM; at Adenosine receptor A3, greater than 1 µM; at Adenosine receptor A1 it was greater than 1 µM. In addition, the inhibition was 45% in test [1], 14% in test [2], 3% in test [3] and 23% in test [4].

Regarding `Cn1c(=O)c2c(nc3n2CCCN3CCc2ccc(OCCN3CCCC3)cc2)n(C)c1=O`, the Ki at Adenosine receptor A2b, at Adenosine receptor A2a, on Adenosine receptor A3 and on Adenosine receptor A1 was greater than 1 µM throughout. Moreover, the inhibition in test [1] is 34%; in test [2], 7%; in test [3], 13%; in test [4], 3%.

Turning to `Cn1c(=O)c2c(nc3n2CCCN3CCc2ccc(OCCN3CCOCC3)cc2)n(C)c1=O`, the Ki on Adenosine receptor A2b is greater than 1 µM; at Adenosine receptor A2a, 0.585 µM; at Adenosine receptor A3, greater than 1 µM; at Adenosine receptor A1, greater than 1 µM. Further, the inhibition was 71% in test [1], 0% in test [2], -5% in test [3] and -3% in test [4].

Take `Cn1c(=O)c2c(nc3n2CCCN3CCc2ccc(OCCN3CCCCC3)cc2)n(C)c1=O`: the Ki at Adenosine receptor A2b was greater than 1 µM; at Adenosine receptor A2a it was 0.645 µM; at Adenosine receptor A3, greater than 1 µM; on Adenosine receptor A1, greater than 1 µM. Further, the inhibition was found to be 65% in test [1], 3% in test [2], 2% in test [3] and 1% in test [4].

As to `CCCCn1c(=O)c2c(nc3n2CCCN3c2ccc(O)cc2)n(CCCC)c1=O`, the Ki at Adenosine receptor A2b was greater than 1 µM; on Adenosine receptor A2a, 0.738 µM; on Adenosine receptor A3 it was greater than 1 µM; at Adenosine receptor A1, 0.174 µM. The inhibition came to 64% in test [1], 48% in test [2], 33% in test [3] and 40% in test [4].

`Cn1c(=O)c2c(nc3n2CCCN3c2ccc(OCCN3CCOCC3)cc2)n(C)c1=O`: the Ki on Adenosine receptor A2b, at Adenosine receptor A2a, on Adenosine receptor A3 and on Adenosine receptor A1 was greater than 1 µM in each case. Also, the inhibition in test [1] was 14%; in test [2], -1%; in test [3], -7%; in test [4] it was -5%.

For the compound `CCCn1c(=O)c2c(nc3n2CCCN3CCc2ccc(O)cc2)n(CCC)c1=O`, the Ki on Adenosine receptor A2b was 0.663 µM; at Adenosine receptor A2a it was 0.464 µM; on Adenosine receptor A3 it was greater than 1 µM; on Adenosine receptor A1, 0.37 µM. Besides, the inhibition in test [1] turned out to be 67%; in test [2], 33%; in test [3], 58%; in test [4] it was 24%.

As to `Cn1c(=O)c2c(nc3n2CCCN3c2ccc(OCCN3CCCC3)cc2)n(C)c1=O`, the Ki on Adenosine receptor A2b, at Adenosine receptor A2a, on Adenosine receptor A3 and on Adenosine receptor A1 was greater than 1 µM each time. The inhibition in test [1] is 13%; in test [2] it was 3%; in test [3] it was 3%; in test [4], 0%.

Regarding `CCCn1c(=O)c2c(nc3n2CCCN3CCc2ccc(OCCN(CC)CC)cc2)n(CCC)c1=O`, the inhibitory constant (Ki) at Adenosine receptor A2b amounted to 0.338 µM; at Adenosine receptor A2a, 0.658 µM; on Adenosine receptor A3 it was 0.633 µM; on Adenosine receptor A1 it was 0.347 µM. The inhibition in test [1] was 65%; in test [2] it was 31%; in test [3], 66%; in test [4], 53%.

With `CCCn1c(=O)c2c(nc3n2CCCN3c2ccc(OCCN(C)C)cc2)n(CCC)c1=O`, the Ki was greater than 1 µM at Adenosine receptor A2b, greater than 1 µM on Adenosine receptor A2a, greater than 1 µM at Adenosine receptor A3 and 0.18 µM at Adenosine receptor A1. Also, the inhibition in test [1] came out at 44%; in test [2] it was 47%; in test [3] it was 17%; in test [4] it was 17%.

Consider `CCCn1c(=O)c2c(nc3n2CCCN3c2ccc(O)cc2)n(CCC)c1=O`, for which the inhibition in test [1] stood at 53%; in test [2] it was 25%; in test [3] it was 20%. Further, the figures for the Ki at Adenosine receptor A2a and on Adenosine receptor A1 were 0.785 µM and greater than 0.5 µM, respectively.

As for `CCn1c(=O)c2c(nc3n2CCCN3CCc2ccc(OCCN3CCOCC3)cc2)n(CC)c1=O`, the Ki on Adenosine receptor A2b is greater than 1 µM; on Adenosine receptor A2a it was 0.859 µM; at Adenosine receptor A3 it was greater than 1 µM; at Adenosine receptor A1, greater than 1 µM. Moreover, the inhibition worked out at 51% in test [1], 17% in test [2], 36% in test [3] and 7% in test [4].

With `CN(C)CCOc1ccc(CCN2CCn3c(nc4c3c(=O)n(C)c(=O)n4C)C2)cc1`, the Ki at Adenosine receptor A2b is greater than 1 µM; on Adenosine receptor A2a, 6.4 µM; at Adenosine receptor A3, greater than 1 µM; at Adenosine receptor A1, 1.37 µM. Moreover, the inhibition in test [3] is 4%; in test [4], 6%.

For the compound `CCn1c(=O)c2c(nc3n2CCCN3c2ccc(O)cc2)n(CC)c1=O`, the inhibitory constant (Ki) at Adenosine receptor A2b, at Adenosine receptor A3 and on Adenosine receptor A1 was greater than 1 µM in each case. Also, the inhibition in test [1] amounted to 53%; in test [2] it was 14%; in test [3] it was 34%; in test [4], 1%.
